Reference: ChEMBL document CHEMBL4118192, “BET bromodomain ligands: Probing the WPF shelf to improve BRD4 bromodomain affinity and metabolic stability” (Bioorg Med Chem, 2018)

How the values were obtained:
Format in all cases: functional
MCF7 = test: Growth inhibition of human MCF7 cells at 10 uM after 48 hrs by sulforhodamine B assay relative to control; conditions: MCF7, 48 h, read-out: GI
Outline: (§1)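 NCI-60 single-dose screen at 10 μM for 48 h. Percent growth inhibition was measured by sulforhodamine B staining of cellular protein.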

DU-145 = test: Growth inhibition of human DU145 cells after 48 hrs by sulforhodamine B assay; conditions: DU-145, 48 h
Outline: (§2)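 NCI-60 panel screen. Cells were exposed for 48 h at five concentrations between 10 nM and 100 μM. Cellular protein was read by sulforhodamine B staining, and GI50 and total growth inhibition (TGI) concentrations were derived.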

BT-549 = test: Growth inhibition of human BT549 cells at 10 uM after 48 hrs by sulforhodamine B assay relative to control; conditions: BT-549, 48 h, read-out: GI; outline: as §1
OVCAR-5 = test: Growth inhibition of human OVCAR5 cells after 48 hrs by sulforhodamine B assay; conditions: OVCAR-5, 48 h
Outline: (§3)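 NCI-60 panel follow-up: five concentrations from 10 nM to 100 μM, 48 h exposure. Growth read by sulforhodamine B protein staining. GI50 derived from the concentration-response, with the concentration for total growth inhibition (TGI) also recorded when below 100 μM.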

TK-10 = test: Growth inhibition of human TK10 cells at 10 uM after 48 hrs by sulforhodamine B assay relative to control; conditions: TK-10, 48 h, read-out: GI
Outline: (§4)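 NCI-60 human cancer cell line screen, single dose of 10 μM for 48 h. Cellular protein content read by sulforhodamine B staining; growth inhibition expressed relative to untreated control.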

UO-31 = test: Growth inhibition of human UO31 cells at 10 uM after 48 hrs by sulforhodamine B assay relative to control; conditions: UO-31, 48 h, read-out: GI; outline: as §4
HOP-92 = test: Growth inhibition of human HOP92 cells at 10 uM after 48 hrs by sulforhodamine B assay relative to control; conditions: HOP-92, 48 h, read-out: GI; outline: as §1
MDA-MB-468 = test: Growth inhibition of human MDA-MB-468 cells at 10 uM after 48 hrs by sulforhodamine B assay relative to control; conditions: MDA-MB-468, 48 h, read-out: GI
Outline: (§5)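 NCI-60 human cancer cell line screen, single-dose pass: cells exposed to 10 μM for 48 h. Cellular protein content read out by sulforhodamine B staining, and growth inhibition expressed relative to untreated control.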

SNB-75 [1] = test: Growth inhibition of human SNB75 cells after 48 hrs by sulforhodamine B assay; conditions: SNB-75, 48 h; outline: as §3
SN12C = test: Growth inhibition of human SN12C cells at 10 uM after 48 hrs by sulforhodamine B assay relative to control; conditions: read-out: GI; outline: as §5
SNB-75 [2] = test: Growth inhibition of human SNB75 cells at 10 uM after 48 hrs by sulforhodamine B assay relative to control; conditions: SNB-75, 48 h, read-out: GI; outline: as §4
ACHN = test: Growth inhibition of human ACHN cells after 48 hrs by sulforhodamine B assay; outline: as §2
NCI-H322M [3] = test: Growth inhibition of human NCI-H322M cells at 10 uM after 48 hrs by sulforhodamine B assay relative to control; conditions: read-out: GI; outline: as §5
SW-620 = test: Growth inhibition of human SW620 cells at 10 uM after 48 hrs by sulforhodamine B assay relative to control; conditions: SW-620, 48 h, read-out: GI; outline: as §4
CCRF-CEM = test: Growth inhibition of human CCRF-CEM cells at 10 uM after 48 hrs by sulforhodamine B assay relative to control; conditions: read-out: GI; outline: as §1
OVCAR-8 = test: Growth inhibition of human OVCAR8 cells at 10 uM after 48 hrs by sulforhodamine B assay relative to control; conditions: OVCAR-8, 48 h, read-out: GI; outline: as §5
Hs-578T [4] = test: Growth inhibition of human Hs 578T cells after 48 hrs by sulforhodamine B assay; outline: as §2
HT-29 = test: Growth inhibition of human HT-29 cells after 48 hrs by SRB assay; conditions: HT-29, 48 h
Outline: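 In-house assay. Cells were seeded into 96-well plates at a density for exponential growth and treated with a concentration range for 48 h. They were then fixed in 10% (w/v) TCA and stained with sulforhodamine B. The 50% growth-inhibitory concentration relative to control cells was calculated as the mean of three repeats ± standard deviation.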

SK-MEL-28 = test: Growth inhibition of human SK-MEL-28 cells at 10 uM after 48 hrs by sulforhodamine B assay relative to control; conditions: SK-MEL-28, 48 h, read-out: GI; outline: as §5
MOLT-4 = test: Growth inhibition of human MOLT4 cells at 10 uM after 48 hrs by sulforhodamine B assay relative to control; conditions: MOLT-4, 48 h, read-out: GI; outline: as §5
SF-268 = test: Growth inhibition of human SF268 cells at 10 uM after 48 hrs by sulforhodamine B assay relative to control; conditions: SF-268, 48 h, read-out: GI; outline: as §5
HL-60(TB) = test: Growth inhibition of human HL-60(TB) cells at 10 uM after 48 hrs by sulforhodamine B assay relative to control; conditions: HL-60, 48 h, read-out: GI
Outline: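 NCI-60 human cancer cell line screen, single dose of 10 μM for 48 h. Growth inhibition measured by sulforhodamine B assay of cellular protein content.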

A549 = test: Growth inhibition of human A549/ATCC cells at 10 uM after 48 hrs by sulforhodamine B assay relative to control; conditions: A549, 48 h, read-out: GI; outline: as §1
786-0 [5] = test: Growth inhibition of human 786-0 cells after 48 hrs by sulforhodamine B assay; conditions: 786-0, 48 h; outline: as §2
UACC-257 [6] = test: Growth inhibition of human UACC257 cells after 48 hrs by sulforhodamine B assay; conditions: UACC-257, 48 h
Outline: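 NCI-60 panel cells treated at five concentrations from 10 nM to 100 μM for 48 h. Read-out by sulforhodamine B protein stain. GI50 and total growth inhibition (TGI, if below 100 μM) taken from the concentration-response data.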

NCI-H522 = test: Growth inhibition of human NCI-H522 cells after 48 hrs by sulforhodamine B assay; conditions: NCI-H522, 48 h; outline: as §3
OVCAR-4 = test: Growth inhibition of human OVCAR4 cells at 10 uM after 48 hrs by sulforhodamine B assay relative to control; conditions: OVCAR-4, 48 h, read-out: GI; outline: as §5
IGROV-1 = test: Growth inhibition of human IGROV1 cells at 10 uM after 48 hrs by sulforhodamine B assay relative to control; conditions: IGROV-1, 48 h, read-out: GI; outline: as §1
786-0 [7] = test: Growth inhibition of human 786-0 cells at 10 uM after 48 hrs by sulforhodamine B assay relative to control; conditions: 786-0, 48 h, read-out: GI; outline: as §1
UACC-257 [8] = test: Growth inhibition of human UACC257 cells at 10 uM after 48 hrs by sulforhodamine B assay relative to control; conditions: UACC-257, 48 h, read-out: GI; outline: as §4
NCI-H322M [9] = test: Growth inhibition of human NCI-H322M cells after 48 hrs by sulforhodamine B assay; outline: as §3
Hs-578T [10] = test: Growth inhibition of human Hs 578T cells at 10 uM after 48 hrs by sulforhodamine B assay relative to control; conditions: read-out: GI; outline: as §1

Row | Compound | inhibition of growth at 10 µM (MCF7) [%] | GI50 (DU-145) [µM] | inhibition of growth at 10 µM (BT-549) [%] | GI50 (OVCAR-5) [µM] | inhibition of growth at 10 µM (TK-10) [%] | inhibition of growth at 10 µM (UO-31) [%] | inhibition of growth at 10 µM (HOP-92) [%] | inhibition of growth at 10 µM (MDA-MB-468) [%] | GI50 (SNB-75 [1]) [nM] | inhibition of growth at 10 µM (SN12C) [%] | inhibition of growth at 10 µM (SNB-75 [2]) [%] | GI50 (ACHN) [µM] | inhibition of growth at 10 µM (NCI-H322M [3]) [%] | inhibition of growth at 10 µM (SW-620) [%] | inhibition of growth at 10 µM (CCRF-CEM) [%] | inhibition of growth at 10 µM (OVCAR-8) [%] | GI50 (Hs-578T [4]) [nM] | TGI (Hs-578T [4]) [µM] | GI50 (HT-29) [µM] | inhibition of growth at 10 µM (SK-MEL-28) [%] | other results
1 | Cc1noc(C)c1-c1cc(O)cc(C(O)c2ccccc2)c1 (stereo unspecified) | 79.1 | 6.95 | 35.3 | 31.8 | 87.4 | 83.1 | 74.4 | 75.1 | 423 | 25.5 | 113 | 4.76 | 52.4 | 27.9 | 53.3 | 61.4 | 1930 | 90.7 | 4.54 to 5.79 | 38.8 | inhibition of growth at 10 µM (MOLT-4): 41.3%; inhibition of growth at 10 µM (SF-268): 28.5%; inhibition of growth at 10 µM (HL-60(TB)): 90%; inhibition of growth at 10 µM (A549): 44.6%; GI50 (786-0 [5]): 27.1 µM; GI50 (UACC-257 [6]): 4.66 µM; GI50 (NCI-H522): 27 µM; inhibition of growth at 10 µM (OVCAR-4): 67.5%; inhibition of growth at 10 µM (IGROV-1): 54%; inhibition of growth at 10 µM (786-0 [7]): 45.2%; inhibition of growth at 10 µM (UACC-257 [8]): 59.6%; GI50 (NCI-H322M [9]): 8.41 µM; inhibition of growth at 10 µM (Hs-578T [10]): 66.3%
2 | COc1ccccc1S(=O)(=O)Nc1ccc2c(c1)CN(C)C(=O)N2 | 78.5 | 28.8 | -0.7 | 10.5 | 82.7 | 89.8 | 97.6 | 78.9 | 400 | 46.8 | 82.5 | 7.8 | 57.1 | 40.6 | 51.1 | 43.8 | 1900 | 63.1 | 3 | 51.1 | inhibition of growth at 10 µM (MOLT-4): 61.6%; inhibition of growth at 10 µM (SF-268): 27.1%; inhibition of growth at 10 µM (HL-60(TB)): 78.1%; inhibition of growth at 10 µM (A549): 49.5%; GI50 (786-0 [5]): 12 µM; GI50 (UACC-257 [6]): 3.6 µM; GI50 (NCI-H522): 8.7 µM; inhibition of growth at 10 µM (OVCAR-4): 56.9%; inhibition of growth at 10 µM (IGROV-1): 76%; inhibition of growth at 10 µM (786-0 [7]): 27.3%; inhibition of growth at 10 µM (UACC-257 [8]): 66.2%; GI50 (NCI-H322M [9]): 6 µM; inhibition of growth at 10 µM (Hs-578T [10]): 66.3%
